The source made the active and inactive calls.
Tests used:
Rattus norvegicus [1] = experiment: Central dopaminergic activity in 6-OH-DA-lesioned specific pathogen-free Sprague-Dawley rat assessed as induction of rotational behavior measured as total time at 0.5 mg/kg, ip; format: functional; conditions: route intraperitoneal
Method in brief: (§1)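 Drugs were given ip, mostly to one group of four rats, with an extra group of four in some runs. Doses were 3 days or more apart over several months. Read-outs were total turning time (min), peak activity, overall mean activity and total activity, given as means ± SEM.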

Mus musculus [2] = experiment: Antinociceptive activity in naloxone hydrochloride-pretreated albino CD-1 mouse at 0.1 to 10 mg/kg, ip after 60 mins by tail-flick method; format: functional, organism-based
Rattus norvegicus [3] = experiment: Central dopaminergic activity in 6-OH-DA-lesioned specific pathogen-free Sprague-Dawley rat assessed as induction of rotational behavior measured as total time at 1 mg/kg, ip; format: functional; conditions: route intraperitoneal; method in brief: as §1
Mus musculus [4] = experiment: Antinociceptive activity in albino CD-1 mouse at 0.1 to 10 mg/kg, ip after 60 mins by tail-flick method; format: functional, organism-based
Method in brief: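 Male albino CD-1 mice (18–24 g) were used in groups of ten. Compounds were suspended in 0.5% methylcellulose and given ip. Light was focused on the ventral tail and set for a 2–4 s baseline flick; mice outside that range were excluded. The control was the mean of two readings 30 min apart. Latencies were read every 30 min for 2 h, with a 10 s cutoff. Read-out was %MPE = [(Tr − Tc)/(10 − Tc)] × 100, taken at time of peak effect.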

Rattus norvegicus [5] = experiment: Central dopaminergic activity in 6-OH-DA-lesioned specific pathogen-free Sprague-Dawley rat assessed as induction of rotational behavior measured as total time at 0.25 mg/kg, ip; format: functional; conditions: route intraperitoneal; method in brief: as §1
Rattus norvegicus [6] = experiment: Central dopaminergic activity in 6-OH-DA-lesioned specific pathogen-free Sprague-Dawley rat assessed as induction of rotational behavior measured as total time at 2.5 mg/kg, ip; format: functional; conditions: route intraperitoneal; method in brief: as §1
Rattus norvegicus [7] = experiment: Central dopaminergic activity in 6-OH-DA-lesioned ip dosed specific pathogen-free Sprague-Dawley rat assessed as induction of rotational behavior; format: functional, organism-based; method in brief: as §1
Rattus norvegicus [8] = experiment: Central dopaminergic activity in 6-OH-DA-lesioned specific pathogen-free Sprague-Dawley rat assessed as induction of rotational behavior measured as total time at 0.05 mg/kg, ip; format: functional; conditions: route intraperitoneal; method in brief: as §1
Rattus norvegicus [9] = experiment: Central dopaminergic activity in 6-OH-DA-lesioned specific pathogen-free Sprague-Dawley rat assessed as induction of rotational behavior measured as total time at 0.01 mg/kg, ip; format: functional; conditions: route intraperitoneal; method in brief: as §1
Rattus norvegicus [10] = experiment: Central dopaminergic activity in 6-OH-DA-lesioned specific pathogen-free Sprague-Dawley rat assessed as induction of rotational behavior measured as total time at 0.1 mg/kg, ip; format: functional; conditions: route intraperitoneal; method in brief: as §1
Mus musculus [11] = experiment: Antinociceptive activity in albino CD-1 mouse at 1 to 10 mg/kg, ip up to 2 hrs by tail-flick method; format: functional, organism-based
Method in brief: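 Male albino CD-1 mice (18–24 g), ten per group, dosed ip as suspension in 0.5% methylcellulose. Radiant light on ventral tail, adjusted for baseline 2–4 sec; animals outside excluded. Two control latencies 30 min apart averaged; post-dose latencies every 30 min over 2 hr, 10-sec cutoff. %MPE = [(Tr − Tc)/(10 − Tc)] × 100, read at peak-effect time.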

Rattus norvegicus [12] = experiment: Central dopaminergic activity in 6-OH-DA-lesioned specific pathogen-free Sprague-Dawley rat assessed as induction of rotational behavior measured as total time at 25 mg/kg, ip; format: functional; conditions: route intraperitoneal
Method in brief: (§2)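 Rotational behavior in unilaterally 6-OHDA-lesioned rats, ascending DA pathway. Drug given ip, mostly to one group of four rats, plus a second group of four for some doses. Injections at least 3 days apart over several months. Reported as mean total turning time (min), peak, overall and total activity, means ± SEM.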

Rattus norvegicus [13] = experiment: Central dopaminergic activity in 6-OH-DA-lesioned specific pathogen-free Sprague-Dawley rat assessed as induction of rotational behavior measured as total time at 5 mg/kg, ip; format: functional; conditions: route intraperitoneal; method in brief: as §1
Rattus norvegicus [14] = experiment: Central dopaminergic activity in 6-OH-DA-lesioned specific pathogen-free Sprague-Dawley rat assessed as induction of rotational behavior measured as total time at 15 mg/kg, ip; format: functional; conditions: route intraperitoneal; method in brief: as §2
Rattus norvegicus [15] = experiment: Central dopaminergic activity in 6-OH-DA-lesioned specific pathogen-free Sprague-Dawley rat assessed as induction of rotational behavior measured as total time at 2 mg/kg, ip; format: functional; conditions: route intraperitoneal; method in brief: as §1
Rattus norvegicus [16] = experiment: Central dopaminergic activity in 6-OH-DA-lesioned specific pathogen-free Sprague-Dawley rat assessed as induction of rotational behavior measured as total time at 0.025 mg/kg, ip; format: functional; conditions: route intraperitoneal; method in brief: as §1
Mus musculus [17] = experiment: Antinociceptive activity in naloxone hydrochloride-pretreated albino CD-1 mouse at 0.1 to 10 mg/kg, ip after 10 mins by tail-flick method; format: functional, organism-based
Mus musculus [18] = experiment: Antinociceptive activity in albino CD-1 mouse at 0.1 to 10 mg/kg, ip after 10 mins by tail-flick method; format: functional, organism-based
Rattus norvegicus [19] = experiment: Central dopaminergic activity in 6-OH-DA-lesioned specific pathogen-free Sprague-Dawley rat assessed as induction of rotational behavior measured as total time at 0.005 mg/kg, ip; format: functional; conditions: route intraperitoneal; method in brief: as §1

Row | Structure (SMILES) | Activity (Mus musculus [2]) | Time (Rattus norvegicus [3]) [min] | Activity (Mus musculus [4]) | Activity (Rattus norvegicus [7]) | Time (Rattus norvegicus [8]) [min] | Time (Rattus norvegicus [9]) [min] | also measured
1 | CCCN1CCc2cccc3c2C1Cc1ccc(O)cc1-3 (racemic) | Active | 177 | Active | Active |  |  | Time (Rattus norvegicus [1]): 105 min; Time (Rattus norvegicus [5]): 0 min; Time (Rattus norvegicus [6]): 174 min
2 | CCCN1CCc2cccc3c2C1Cc1cccc(O)c1-3 (racemic) |  | 725 |  | Active | 195 | 0 | Time (Rattus norvegicus [10]): 200 min; Time (Rattus norvegicus [5]): 580 min
3 | N[C@@H](Cc1ccc(O)c(O)c1)C(=O)O [LEVODOPA] |  |  |  |  |  |  | Activity (Mus musculus [11]): inactive; Time (Rattus norvegicus [12]): 127 min; Time (Rattus norvegicus [13]): 35 min; Time (Rattus norvegicus [14]): 90 min
4 | CN1CC[C@]23c4c5ccc(O)c4O[C@H]2[C@@H](O)C=C[C@H]3[C@H]1C5 | inactive |  | Active |  |  |  | 
5 | CN1CCc2cccc3c2[C@H]1Cc1ccc(O)c(O)c1-3 [APOMORPHINE] | Active | 153 | inactive | Active | 63 | 33 | Time (Rattus norvegicus [1]): 144 min; Time (Rattus norvegicus [15]): 238 min; Time (Rattus norvegicus [16]): 55 min
6 | CCCN1CCc2cccc3c2[C@H]1Cc1ccc(O)c(O)c1-3 (racemic) [R-N-PROPYLNORAPOMORPHINE] |  |  |  | Active | 305 | 200 | Activity (Mus musculus [17]): Active; Activity (Mus musculus [18]): Active; Time (Rattus norvegicus [10]): 360 min; Time (Rattus norvegicus [16]): 185 min; Time (Rattus norvegicus [19]): 205 min
7 | COc1ccc2c(c1O)-c1cccc3c1[C@@H](C2)N(C)CC3 [APOCIDEINE] |  | 40 |  |  |  |  | Time (Rattus norvegicus [13]): 200 min

Source: ChEMBL document CHEMBL3272191, “Aporphines. 14 Dopaminergic and antinociceptive activity of aporphine derivatives. Synthesis of 10-hydroxyaporphines and 10-hydroxy-N-n-propylnoraporphine” (1976)
